KCNQ1 act – human KCNQ1 channel potentiation or activation; P51787; CHO-K1 KCNQ1, thallium flux FluxOR fluorescence; active compounds read high; B-score at 10 µM; 0.35% of 310,000 active;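 active means fluorescence ratio B-score, a plate-corrected score, at least three library SD, with initial intensity B-score within 5 SD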
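Assay system: CHO-K1 cells stably expressing KCNQ1; Medium: assay buffer with matched DMSO; Also added: K+/Tl+ depolarizing stimulus; Dosing: single dose; Timing: dye 90 min, compound 20 min, room temperature; Measured by: kinetic FluxOR thallium fluorescence, 10-s 1-Hz baseline, 110-s post-stimulus read; Read-out: peak-minus-minimum fluorescence over initial fluorescence, negative-control normalized, B-scored.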
KCNQ1 block – blocks the human KCNQ1 potassium channel. B-score at 10 µM. CHO-K1 KCNQ1, FluxOR thallium flux fluorescence; active compounds read high. 1.3% of 310,000 active. AID 2642. P51787;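 active means compounds whose thallium flux B-score, printed positive for inhibition, exceeds three library SD while starting fluorescence stays within three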;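 further: channel opened by potassium depolarization with thallium stimulus after 20 min compound exposure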
Kir21 inh – Kir2.1 (mouse) channel inhibition; P35561; HEK293-Kir2.1, FluxOR thallium flux fluorescence; active compounds read low; B-score at 10 µM; 0.85% of 310,000 active;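 active means fluorescence ratio B-score at or below minus 3 SD of library scores, with starting-brightness B-score within 2 SD, cut at about -4.2 in these data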;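 further: channel flux triggered by added potassium and thallium sulfate stimulus; B-score of peak minus minimum fluorescence over baseline after thallium stimulus; more negative B-score means stronger Kir2.1 block with less thallium influx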
Target sequence (P35561 whole entry, looked up): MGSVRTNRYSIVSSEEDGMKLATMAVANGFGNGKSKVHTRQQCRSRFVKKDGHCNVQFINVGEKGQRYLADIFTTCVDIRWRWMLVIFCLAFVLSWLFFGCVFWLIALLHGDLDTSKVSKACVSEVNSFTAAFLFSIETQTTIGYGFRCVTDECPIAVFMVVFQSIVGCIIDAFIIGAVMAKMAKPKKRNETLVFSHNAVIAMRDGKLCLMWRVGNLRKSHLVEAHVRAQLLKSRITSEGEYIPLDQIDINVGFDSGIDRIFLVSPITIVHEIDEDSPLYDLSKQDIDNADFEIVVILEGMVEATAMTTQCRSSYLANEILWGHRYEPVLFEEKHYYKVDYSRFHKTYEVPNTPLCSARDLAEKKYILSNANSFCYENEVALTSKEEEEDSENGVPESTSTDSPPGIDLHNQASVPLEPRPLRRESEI
KCNK3 block – human KCNK3 channel inhibition, primary screen; O14649; CHO-KCNK3 thallium flux, FluxOR fluorescence; active compounds read low; B-score at 10 µM; 0.84% of 340,000 active; AID 602410;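 active means B-score under library mean minus 4 SD, starting fluorescence ratio at most library mean plus 5 SD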;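 further: more negative B-score means stronger inhibition of thallium flux through KCNK3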
KCNK9 block – human KCNK9 channel inhibition; Q9NPC2; HEK293 KCNK9, FluxOR thallium flux fluorescence; active compounds read low; B-score at 10 µM; 1.2% of 310,000 active;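 active means ratio B-score over 3 SD below the library mean, with starting fluorescence within 5 SD of its mean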;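 further: negative B-score means less thallium flux so channel inhibition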
hERG protect – compounds protecting human hERG from proarrhythmic drug block; Q12809; CHO-hERG, FluxOR thallium flux, dofetilide IC70 present; activation (rescue from dofetilide block), less the hit threshold, % at 10 µM; 0.51% of 310,000 active;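 active means activation above the mean of controls blocked by dofetilide plus 5 SD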;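 further: thallium influx through hERG after potassium depolarization seen as dye fluorescence rise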
KCNK9 inh conf – confirmation of human KCNK9 potassium channel inhibitors. shares compounds with KCNK9 block. HEK293 KCNK9 cells, FluxOR thallium flux fluorescence. inhibition, % at 10 µM. 43% of 4,900 active;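 active means thallium signal inhibited by more than 5 SD of the compound-free buffer control wells, on both duplicate plates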;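 further: 0% = assay buffer control wells without compound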
Kir2-1 spec – selectivity of KCNK9 modulators against mouse Kir2.1; Kir2.1 cells, FluxOR thallium flux fluorescence; shares compounds with KCNK9 block; inhibition, % at 10 µM; 4% of 4,900 active;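 active means thallium signal drop more than 5 SD beyond the mean of the no-compound control wells, seen in both duplicate plates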;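 further: signal is fluorescence rise after thallium addition divided by baseline fluorescence; plate controls were assay buffer only for no effect and full block by chlorpromazine control for full effect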
HEK293 Tl ctr – non-induced cell nonspecific activity of KCNK9 modulators; shares compounds with KCNK9 block; non-induced KCNK9-HEK293, FluxOR thallium flux; inhibition, % at 10 µM; 40% of 4,900 active; AID 492997;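 active means thallium signal drop beyond 5 SD of the untreated control mean, on both duplicate plates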;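 further: plate controls were buffer only IC0 wells for no effect and SID17386958 at its maximal inhibitory level for full effect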
KCNK3 confirm – human KCNK3 channel inhibition, confirmation assay; shares compounds with KCNK3 block; CHO-KCNK3 thallium flux, FluxOR fluorescence; 0% buffer, 100% carvedilol maximal block; ratio percent of control, % at 10 µM; 99% of 2,400 active; AID 651638;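 active means ratio percent of control, averaged over triplicates, above buffer control mean plus 5 SD, cut at about 64% in these data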;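 further: ratio is the fluorescence rise from min to max over baseline after thallium stimulus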
KCNK3 noninduced – counter-screen for KCNK3 inhibitors: effect in non-induced cells | shares compounds with KCNK3 block | non-induced KCNK3 parental cells, FluxOR thallium flux; active compounds read low | thallium flux ratio (lower = more inhibition) at 10 µM | 40% of 2,400 active;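 active means thallium flux ratio, averaged over three wells, more than 5 SD below the buffer control mean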;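 further: host cells are CHO cells without KCNK3 induction; ratio is peak minus trough fluorescence over baseline then normalized to buffer controls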
An asterisk follows results filed as active; i = inactive; x = not tested or not shown; ! = repeats disagree. Hits are enriched below; roughly 3.7% of the tested compounds scored in any of these assays.

SMILES	KCNQ1 act	KCNQ1 block	Kir21 inh	KCNK3 block	KCNK9 block	hERG protect	KCNK9 inh conf	Kir2-1 spec	HEK293 Tl ctr	KCNK3 confirm	KCNK3 noninduced
CCOc1ccccc1C(=O)NCC(=O)OCC(=O)c1c(N)n(C)c(=O)n(C)c1=O	x	x	x	i	x	x	x	x	x	x	x
COc1ccc(C)cc1S(=O)(=O)N1c2ccc(C)cc2C2CN(C)CCC21 (stereo not drawn)	x	x	x	i	x	x	x	x	x	x	x
COc1ccc(OC)c(NC(=O)c2cccc(NC(=O)c3ccccc3)c2)c1	i	i	3.86	-10.7*	-8.98*	-5.0	47.0%*	i	i	102.3*	i
CC(C)(O)C#Cc1ccc(CNC[C@H]2O[C@@H](n3cnc4c(N)ncnc43)[C@H](O)[C@@H]2O)s1	x	x	x	i	x	x	x	x	x	x	x
COc1cc(NC(=O)CN2C(=O)COc3ccc(S(=O)(=O)N4CCCC4)cc32)cc(OC)c1	i	i	-0.02	-11.4*	-11.4*	-6.4	52.0%*	i	29.5%*	105.3*	i
O=S(Cc1ccc(Br)cc1)Cc1nnc(SCc2c(F)cccc2Cl)n1-c1ccccc1 (stereo not drawn)	i	i	-0.4	i	i	-16.7	x	x	x	x	x
COc1ccc(NC(=O)CN2CCC(C(N)=O)(N3CCCCC3)CC2)c(OC)c1	i	i	0.66	i	i	-10.4	x	x	x	x	x
COc1ccc(CSc2nc(C)cc(C)c2S(C)(=O)=O)cc1	i	i	-3.6	-10.7*	-10.9*	-4.0	39.5%*	i	34.0%*	111.3*	i
C[C@H](NC(=O)c1ccccc1Cl)C(=O)OC(C(=O)Nc1cc(C(F)(F)F)ccc1Cl)c1ccccc1 (stereo partly drawn)	i	i	0.44	-11*	-18.4*	-3.0	68.5%*	i	39.5%*	108.0*	i
CCCCN(CCCC)CC(O)COc1ccccc1C(=O)Nc1ccccc1 (stereo not drawn)	i	i	-0.96	-10.5*	-11*	-9.5	50.0%*	i	39.5%*	112.3*	i
COc1cccc(C(=O)NCC(c2cccs2)N2CCc3ccccc32)c1 (stereo not drawn)	i	i	2.1	-13.9*	-17*	-7.0	55.5%*	i	37.0%*	134.7*	0.121*
O=C(COC(=O)Cc1ccccc1F)NC(=O)NC1CCCC1	x	x	x	i	x	x	x	x	x	x	x
CN(CC(=O)Nc1cc(Cl)cc(Cl)c1)Cc1cccs1	i	i	-2.25	-13*	-14.2*	-3.5	63.0%*	i	44.0%*	122.0*	0.158*
CCOc1ccc(Nc2nc(Cc3nnc(SCC(=O)c4ccc(C)c(C)c4)o3)cs2)cc1	i	i	-0.01	i	i	-6.1	i	i	i	x	x
CN(c1ccccc1)S(=O)(=O)c1cccc2ccccc12	i	i	-3	-10.2*	-8.97*	-5.8	39.0%*	i	30.5%*	112.7*	i
N#C/C(=C/c1ccc(Sc2nc3ccccc3[nH]2)o1)c1cccc(F)c1	i	13*	0.68	-9.76*	i	-15.3	i	i	i	122.0*	i
CC[C@@]1(C(=O)OC)N[C@H](CN(C)C(=O)COc2ccccc2)[C@@H]2C(=O)N(Cc3ccccc3)C(=O)[C@@H]21	x	x	x	i	x	x	x	x	x	x	x
CN1/C(=C\C(=S)NC(=O)c2cccc(Br)c2)C(C)(C)c2ccccc21	i	i	0.99	i	i	-4.0	x	x	x	x	x
Cc1ccc(NC(=O)C2CCN(c3ncnc4sc(C)c(C)c34)CC2)cc1S(=O)(=O)N(C)C	i	i	1.93	i	i	-12.0	x	x	x	x	x
Cc1ccc(/C=N/N2CCN(Cc3cccc4ccccc34)CC2)o1	i	i	-0.78	i	i	-9.2	i	i	i	x	x
Cc1nc2c(o1)C(=O)c1ccccc1C2=Nc1ccccc1	x	x	x	i	x	x	x	x	x	x	x
O=C1C2CC=CCC2C(=O)N1Cc1ccccc1Cl (stereo not drawn)	i	i	-0.28	i	i	-5.3	x	x	x	x	x
CCCCS(=O)(=O)N1CCC(C(=O)Oc2ccc(Cl)cc2)CC1	i	i	0.79	i	i	-0.4	x	x	x	x	x
CCC(NC(=O)CSc1nnnn1C1CC1)c1ccc(Br)cc1 (stereo not drawn)	x	x	x	i	x	x	x	x	x	x	x
CCOc1ccccc1NC(=O)CN(C)S(=O)(=O)c1ccc(OC)c(C)c1	i	i	-1.29	i	-15*	-1.4	50.0%*	i	i	94.7*	i
SMILES	KCNQ1 act	KCNQ1 block	Kir21 inh	KCNK3 block	KCNK9 block	hERG protect	KCNK9 inh conf	Kir2-1 spec	HEK293 Tl ctr	KCNK3 confirm	KCNK3 noninduced
COc1ccc([C@H]2CC(=O)C=C(c3ccc(Oc4ccccc4)cc3)C2)cc1OC	x	x	x	i	x	x	x	x	x	x	x
Cc1ccc(/C(C#N)=C\c2ccc(N3CCOCC3)o2)cc1	i	9*	-0.68	-15.4*	-12.2*	-16.2	57.0%*	i	84.5%*	167.7*	0.0443*
COC(/C(=N/O)c1ccc(Cl)cc1)c1ccccc1 (stereo not drawn)	i	11*	-2.86	-9.66*	-10.1*	-20.4	38.5%*	i	48.0%*	114.3*	0.158*
Cc1nn(S(=O)(=O)c2cccs2)c(C)c1Sc1ccc([N+](=O)[O-])cc1	i	i	0.61	-11.9*	-11.1*	-13.2	54.5%*	i	27.5%*	119.7*	0.156*
C=CCSc1nc(N)c(C(=O)Nc2ccccc2OC)cc1C(=O)Nc1ccccc1	i	i	0.43	-11*	-8.7*	-9.3	27.0%*	i	i	107.3*	i
COc1cccc(CNc2ccc(S(=O)(=O)N3CCCC3)cn2)c1	x	x	x	i	x	x	x	x	x	x	x

High-throughput results: PubChem, Johns Hopkins Ion Channel Center
